OXTR ag: agonists of human oxytocin receptor; CHO-OTR cells, Fluo-8 calcium fluorescence; normalized: DMSO 0%, oxytocin 100%; P30559; hit rate 0.32% among 320,000; activation, % at 3 µM;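 active = activation above the mean of all tested compounds plus 3 SD, cutoff set per screening run, cut at about 20% in these data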;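 note: peak over basal fluorescence ratio from a 100 s FLIPR kinetic read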
TAAR1 ag: human TAAR1 agonism; CHO RD-HGA16 TAAR1, Fluo-8 calcium fluorescence; vehicle wells 0%, saturating PEA agonist 100%; activation, % at 3 µM; hit rate 0.99% among 360,000; AID 624467;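 active = activation above the mean activation of all test compounds in the run plus 3 SD, cut at about 38% in these data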
Target sequence (Q96RJ0 whole entry, looked up): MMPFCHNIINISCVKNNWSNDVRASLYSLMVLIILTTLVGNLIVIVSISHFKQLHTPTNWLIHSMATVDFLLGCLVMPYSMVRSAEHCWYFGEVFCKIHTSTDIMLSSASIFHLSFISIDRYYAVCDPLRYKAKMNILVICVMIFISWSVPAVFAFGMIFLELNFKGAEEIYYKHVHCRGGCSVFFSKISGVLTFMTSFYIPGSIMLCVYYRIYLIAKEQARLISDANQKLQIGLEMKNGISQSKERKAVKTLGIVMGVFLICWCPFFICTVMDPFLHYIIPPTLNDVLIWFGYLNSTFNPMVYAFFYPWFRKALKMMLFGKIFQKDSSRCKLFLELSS
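test system = CHO RD-HGA16 cells carrying human TAAR1 plus Gα16 | schedule = 17-24 h seeding, 75 min 37 °C dye, 30 min RT | compound dosing = 3 µM single concentration | control set = DMSO and PEA EC100 | replicates = n 1 | signal = Fluo-8 fluorescence, 5 s baseline then 140 s kinetic read | measure = percent activation vs PEA EC100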
V1R ag counter: counter-screen for oxytocin receptor agonists: human V1a receptor agonists; activation, % at 3 µM; AID 2797; hit rate 0.25% among 320,000; CHO-V1R cells, Fluo-8 calcium fluorescence, agonist mode; 0% DMSO, 100% 3 nM vasopressin;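 active = activation above the mean activation of all tested compounds plus 3 SD, per screening run, cut at about 20% in these data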;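 note: signal is peak over basal fluorescence ratio across a 100 second FLIPR read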
OXTR potentiator: potentiates the human oxytocin receptor response. CHO-OTR cells, Fluo-8 calcium fluorescence, potentiator mode; 0% = oxytocin EC15, 100% = EC100. activation, % at 3 µM. hit rate 0.061% among 320,000;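 active = activation above that plate's cutoff, the mean activation of tested compounds plus 3 SD, cut at about 6.6% in these data, passing the limit was not always enough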;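 note: 100% uses oxytocin at 75 nM as the full agonist control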
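test system = CHO-OTR cells, human receptor | compound = single-point 3.0 µM | schedule = 6 min compound pre-incubation at room temperature, 100 s kinetic read | signal = Fluo-8 no-wash calcium dye fluorescence, excitation 470-495 nm, emission 515-575 nm | repeats = single well per compound, singlicate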
TAAR1 antagonist: human TAAR1 antagonism; Q96RJ0; CHO RD-HGA16 TAAR1, Fluo-8 calcium fluorescence, antagonist; hit rate 1.5% among 360,000; inhibition, % at 3 µM; AID 624466;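 active = inhibition above a per-plate cutoff, the mean inhibition of test compounds on that plate plus 3 SD, cut at about 49% in these data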;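 note: 0% = DMSO plus EC80 beta-PEA response and 100% = DMSO alone without agonist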
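Assay system: CHO-derived RD-HGA16 cells stably expressing human TAAR1 plus Gα16. Timing: 140 s kinetic read after compound, 140 s after agonist. Technique: kinetic Fluo-8 calcium fluorescence measurement. Measure: % inhibition of agonist calcium response.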
TAAR1 ag conf: confirmation of human TAAR1 agonists. shares compounds with TAAR1 ag. activation, % at 3 µM. hit rate 82% among 2,400. CHO RD-HGA16 TAAR1, Fluo-8 calcium fluorescence; scaled: DMSO 0%, maximal phenethylamine 100%. AID 651783;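 active = activation above a cutoff set at the run's mean compound activation plus 3 SD, cut at about 39% in these data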
Ga16 nonsel ag: nonselective agonist in parental cells, TAAR1 agonist counter-screen; AID 651787; CHO-Ga16 parental, Fluo-8 calcium fluorescence; normalized to maximal ATP response, DMSO zero; hit rate 50% among 2,400; activation, % at 3 µM; shares compounds with TAAR1 ag;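 active = activation above the run cutoff, the mean activation over all tested wells plus 3 SD, cut at about 12% in these data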;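 note: 0% = DMSO wells and 100% = maximal ATP response on the peak over basal ratio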
TAAR1 desens: counter-screen for human TAAR1 agonists: agonists that desensitize TAAR1. AID 651951. inhibition, % at 3 µM. CHO RD-HGA16 hTAAR1, Fluo-8 calcium, beta-PEA response inhibition. hit rate 46% among 2,400. shares compounds with TAAR1 ag;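 active = inhibition above the run cutoff, the mean inhibition of all test compounds plus 3 SD, cut at about 49% in these data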;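 note: beta-PEA stimulus applied at its EC80; loss of beta-PEA calcium signal after compound pretreatment read as receptor desensitization; 0% = DMSO with beta-PEA at EC80 and 100% = DMSO alone without agonist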
Ga16 antag count: nonselective Ga16 antagonism, counter-screen; inhibition, % at 3 µM; hit rate 39% among 2,400; shares compounds with TAAR1 ag; CHO-Ga16 ATP-induced calcium, Fluo-8 fluorescence; AID 651952;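 active = inhibition above the plate's mean compound inhibition plus 3 SD, computed per plate, cut at about 22% in these data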;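 note: 0% = EC80 ATP with DMSO and 100% = DMSO wells without ATP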
Numbers without * were called inactive; / = no result given. Rows were chosen to be rich in hits. Some 2.3% of all compounds tested hit in one or more screens of this group.

SMILES	OXTR ag	TAAR1 ag	V1R ag counter	OXTR potentiator	TAAR1 antagonist	TAAR1 ag conf	Ga16 nonsel ag	TAAR1 desens	Ga16 antag count
Cc1cccc(C)c1-n1nnnc1C(c1ccccc1OC(F)(F)F)N1CCC(n2c(=O)[nH]c3ccccc32)CC1 (configuration not stated)	/	4	/	/	-29	/	/	/	/
O=C(NCCN1CCC2(CC1)C(=O)NCN2c1ccccc1)C(c1ccccc1)c1ccccc1	/	58*	/	/	93*	33	24*	76*	62*
C#CCN(C)C(C)Cc1ccccc1 (configuration not stated)	0	4	1	-2	-10	/	/	/	/
O=c1[nH]c(=O)n(-c2ccccc2)c(O)c1/C=C/C=Nc1ccccc1	16	13	13	-8	6	/	/	/	/
Cc1cc(C)c(C)c(C(O)(C(=O)O)c2ccccc2)c1 (configuration not stated)	/	2	/	/	-10	/	/	/	/
COc1cc(OC)c(OC)cc1CNCCc1cccc(F)c1	-1	79*	0	-8	35	78*	12*	36	2
CCCCn1c(O)c(C(CC)=NCCc2ccccc2)c(=O)[nH]c1=O	1	58*	3	-2	70*	68*	7	43	23*
Cc1ccc(NP(=O)(Oc2ccccc2F)Oc2ccccc2F)cc1C	2	13	0	-5	13	/	/	/	/
COc1ccccc1CCNCc1cc2c(cc1[N+](=O)[O-])OCO2	1	/	1	-1	/	/	3	/	7
O=C(CCCN1CCC2(CC1)C(=O)NCN2c1ccccc1)c1ccc(F)cc1	41*	154*	28*	-12	106*	131*	116*	107*	103*
CC(Cc1ccccc1)N(C)CC1C(=O)C2CCC1C2 (configuration not stated)	/	56*	/	/	13	51*	0	4	8
CC(=O)O/C(=C1\CC2C3CC=C4CC(OC(C)=O)CCC4(C)C3CCC2(C)C1=O)C(F)(F)F (configuration not stated)	/	2	/	/	1	/	/	/	/
CC(Cc1ccccc1)NC(=O)/C=C/C(=O)O (configuration not stated)	1	/	0	-4	/	/	2	/	2
Cc1cc(C)[n+](C2C3CC4CC(C3)CC2C4)o1 (configuration not stated)	1	3	0	-2	2	/	/	/	/
Cc1ccc2cc(CNCCc3ccccc3C)c(=O)[nH]c2c1	5	76*	3	-4	81*	83*	4	92*	3
Cc1ccc(-c2cc(-c3ccc(C)cc3)[n+](-c3ccccc3)c(-c3ccc(C)cc3)c2)cc1	12	/	9	-15	/	/	/	/	/
CCCCC(CC)CNCC(O)c1ccccc1 (configuration not stated)	2	53*	1	-10	5	64*	5	28	4
O=C(O)c1nn(Cc2ccc(Cl)cc2)c2ccccc12	/	3	/	/	-12	/	/	/	/
C=CCn1c(O)c(C(CC)=NCCc2ccccc2)c(=O)[nH]c1=O	-1	74*	0	-5	30	78*	5	40	5

Screening data (PubChem BioAssay)
